From ChEMBL document CHEMBL1938375, “Design, synthesis and biological evaluation of pyrazole derivatives as potential multi-kinase inhibitors in hepatocellular carcinoma” (Eur J Med Chem, 2012)
Active and inactive are the calls of the source. The rule behind the calls is not given here.

Key:
SNU-449 [1] = assay: Cell cycle arrest in human SNU449 cells assessed as accumulation at G1 phase at 100 uM after 48 to 72 hrs using […]propidium iodide staining by flow cytometric analysis; type: functional, cell-based
SNU-449 [2] = assay: Decrease of cyclin D1 level in human SNU449 cells at 50 uM after 72 hrs by Western blotting relative to beta-actin; type: functional
Outline: (§1)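 Western blots in SNU449 cells treated at a single intermediate level for 72 h, with DMSO as control. Blots probed cyclin D1, p21, p27 and p53. Band intensities were given as the ratio of protein to β-actin.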

SNU-449 [3] = assay: Effect on p27 expression in human SNU449 cells at 50 uM after 72 hrs by Western blotting relative to beta-actin; type: functional; outline: as §1
SNU-449 [4] = assay: Up-regulation of p21 expression in human SNU449 cells at 50 uM after 72 hrs by Western blotting relative to beta-actin; type: functional; outline: as §1
SNU-449 [5] = assay: Up-regulation of p53 expression in human SNU449 cells at 50 uM after 72 hrs by Western blotting relative to beta-actin; type: functional; outline: as §1
SNU-449 [6] = assay: Induction of apoptosis in human SNU449 cells at 50 to 100 uM after 72 hrs using annexin V/propidium iodide staining by flow cytometric analysis; type: functional, cell-based
Outline: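 SNU449 cells were treated at two compound levels for 72 h, with DMSO as control. Apoptosis was detected by Annexin V/propidium iodide staining and flow cytometry, following the kit instructions. Values are averages ± SD.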

SNU-449 [7] = assay: Cytotoxicity against human SNU449 cells at 50 uM after 48 hrs; type: functional, cell-based
Outline: (§2)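 Trypan blue exclusion counts on SNU449 cells grown in RPMI 1640 with 10% FBS and antibiotics. Compounds came from 10 mM DMSO stocks, diluted and tested at 50, 100 and 150 for 48 and 72 h in triplicate, with DMSO as control. Viable cells were counted in a Burker chamber. IC50 was derived from percentage viable cells relative to control.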

SNU-449 [8] = assay: Cytotoxicity against human SNU449 cells at 50 uM after 72 hrs; type: functional, cell-based; outline: as §2
SNU-449 [9] = assay: Cytotoxicity against human SNU449 cells after 48 hrs; type: functional, cell-based; conditions: SNU-449, 48 h; outline: as §2
SNU-449 [10] = assay: Cytotoxicity against human SNU449 cells after 72 hrs; type: functional, cell-based; conditions: SNU-449, 72 h; outline: as §2
[11] = molecular target: RAC-alpha serine/threonine-protein kinase (Homo sapiens) (UniProt P31749); assay: Inhibition of AKT phosphorylation in human SNU449 cells at 25 uM after 48 hrs by Western blotting relative to beta-actin; type: cell-based; conditions: SNU-449
Sequence of RAC-alpha serine/threonine-protein kinase (Homo sapiens) (P31749 whole entry): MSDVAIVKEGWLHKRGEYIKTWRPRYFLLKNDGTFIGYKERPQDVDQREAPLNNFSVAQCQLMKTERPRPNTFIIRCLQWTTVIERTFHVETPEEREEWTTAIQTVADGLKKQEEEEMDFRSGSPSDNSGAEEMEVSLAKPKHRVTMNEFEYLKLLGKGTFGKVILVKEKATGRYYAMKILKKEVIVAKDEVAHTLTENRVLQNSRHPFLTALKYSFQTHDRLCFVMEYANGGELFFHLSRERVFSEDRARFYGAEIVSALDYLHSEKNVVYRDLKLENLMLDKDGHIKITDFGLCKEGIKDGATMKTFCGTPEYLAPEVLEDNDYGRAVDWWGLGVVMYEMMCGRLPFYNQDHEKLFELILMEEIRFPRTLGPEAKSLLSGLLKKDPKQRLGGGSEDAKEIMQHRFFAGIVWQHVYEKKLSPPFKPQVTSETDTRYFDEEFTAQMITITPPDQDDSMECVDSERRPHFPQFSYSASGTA
Outline: (§3)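 Western blot for P-AKT in SNU449 cells treated at 25, 50 and 100 for 48 h and 72 h, with DMSO-treated cells as control. Bands were quantified as the P-AKT to β-actin ratio.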

[12] = molecular target: RAC-alpha serine/threonine-protein kinase (Homo sapiens) (UniProt P31749); assay: Inhibition of AKT phosphorylation in human SNU449 cells at 50 uM after 48 hrs by Western blotting relative to beta-actin; type: cell-based; conditions: SNU-449; outline: as §3
[13] = molecular target: RAC-alpha serine/threonine-protein kinase (Homo sapiens) (UniProt P31749); assay: Inhibition of AKT phosphorylation in human SNU449 cells at 100 uM after 48 hrs by Western blotting relative to beta-actin; type: cell-based; conditions: SNU-449; outline: as §3
[14] = molecular target: RAC-alpha serine/threonine-protein kinase (Homo sapiens) (UniProt P31749); assay: Inhibition of AKT phosphorylation in human SNU449 cells at 25 uM after 72 hrs by Western blotting relative to beta-actin; type: cell-based; conditions: SNU-449; outline: as §3
[15] = molecular target: RAC-alpha serine/threonine-protein kinase (Homo sapiens) (UniProt P31749); assay: Inhibition of AKT phosphorylation in human SNU449 cells at 50 uM after 72 hrs by Western blotting relative to beta-actin; type: cell-based; conditions: SNU-449; outline: as §3
[16] = molecular target: RAC-alpha serine/threonine-protein kinase (Homo sapiens) (UniProt P31749); assay: Inhibition of AKT phosphorylation in human SNU449 cells at 100 uM after 72 hrs by Western blotting relative to beta-actin; type: cell-based; conditions: SNU-449; outline: as §3
[17] = molecular target: RAC-alpha serine/threonine-protein kinase (Homo sapiens) (UniProt P31749); assay: Inhibition of AKT in human SNU449 cells assessed as phosphorylated RpS6 level at 50 uM after 48 hrs by Western blotting relative to beta-actin; type: cell-based; conditions: SNU-449
Outline: (§4)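 Western blots in SNU449 cells treated at a single intermediate level for 48 and 72 h, with DMSO as control. Blots probed P-ERK1/2, P-GSK-3β (Ser-9) and P-RpS6. Band intensities were given as the ratio of phosphoprotein to β-actin.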

[18] = molecular target: RAC-alpha serine/threonine-protein kinase (Homo sapiens) (UniProt P31749); assay: Inhibition of AKT in human SNU449 cells assessed as phosphorylated RpS6 level at 50 uM after 72 hrs by Western blotting relative to beta-actin; type: cell-based; conditions: SNU-449; outline: as §4
[19] = molecular target: RAC-alpha serine/threonine-protein kinase (Homo sapiens) (UniProt P31749); assay: Inhibition of AKT in human SNU449 cells assessed as phosphorylated GSK3-beta level at 50 uM after 48 hrs by Western blotting relative to beta-actin; type: cell-based; conditions: SNU-449; outline: as §4
[20] = molecular target: RAC-alpha serine/threonine-protein kinase (Homo sapiens) (UniProt P31749); assay: Inhibition of AKT in human SNU449 cells assessed as phosphorylated GSK3-beta level at 50 uM after 72 hrs by Western blotting relative to beta-actin; type: cell-based; conditions: SNU-449; outline: as §4
[21] = molecular target: RAC-alpha serine/threonine-protein kinase (Homo sapiens) (UniProt P31749); assay: Inhibition of AKT in human SNU449 cells assessed as phosphorylated […] level at 50 uM after 72 hrs by Western blotting relative to beta-actin; type: cell-based; conditions: SNU-449
[22] = molecular target: RAC-alpha serine/threonine-protein kinase (Homo sapiens) (UniProt P31749); assay: Inhibition of AKT in human SNU449 cells assessed as phosphorylated ERK1/2 level at 50 uM after 48 hrs by Western blotting relative to beta-actin; type: cell-based; conditions: SNU-449; outline: as §4
[23] = molecular target: RAC-alpha serine/threonine-protein kinase (Homo sapiens) (UniProt P31749); assay: Inhibition of AKT in human SNU449 cells assessed as phosphorylated ERK1/2 level at 50 uM after 72 hrs by Western blotting relative to beta-actin; type: cell-based; conditions: SNU-449; outline: as §4
SNU-449 [24] = assay: Cell cycle arrest in human SNU449 cells assessed as accumulation at G1 phase at 25 uM after 48 to 72 hrs using […]propidium iodide staining by flow cytometric analysis; type: functional, cell-based
[25] = molecular target: RAC-alpha serine/threonine-protein kinase (Homo sapiens) (UniProt P31749); assay: Inhibition of AKT in human SNU449 cells assessed as beta-catenin level at 50 uM after 48 hrs by Western blotting relative to beta-actin; conditions: SNU-449
[26] = molecular target: RAC-alpha serine/threonine-protein kinase (Homo sapiens) (UniProt P31749); assay: Inhibition of AKT in human SNU449 cells assessed as total MDM2 protein level at 50 uM after 72 hrs by Western blotting relative to beta-actin; conditions: SNU-449
[27] = molecular target: RAC-alpha serine/threonine-protein kinase (Homo sapiens) (UniProt P31749); assay: Inhibition of AKT in human SNU449 cells assessed as phosphorylated MDM2 level at 50 uM after 72 hrs by Western blotting relative to beta-actin; conditions: SNU-449
SNU-449 [28] = assay: Cell cycle arrest in human SNU449 cells assessed as decrease in S phase at 100 uM after 48 to 72 hrs using […]propidium iodide staining by flow cytometric analysis
SNU-449 [29] = assay: Cell cycle arrest in human SNU449 cells assessed as accumulation at G1 phase at 50 uM after 72 hrs using […]propidium iodide staining by flow cytometric analysis; type: functional, cell-based

SMILES	Activity (SNU-449 [1])	Ratio (SNU-449 [2])	Ratio (SNU-449 [3])	Ratio (SNU-449 [4])	Ratio (SNU-449 [5])	Activity (SNU-449 [6])	Activity (SNU-449 [7])	Activity (SNU-449 [8])	IC50 (SNU-449 [9])	IC50 (SNU-449 [10])	Ratio [11]	Ratio [12]	Ratio [13]	Ratio [14]	Ratio [15]	Ratio [16]	Ratio [17]	Ratio [18]	Ratio [19]	Ratio [20]	other results
Cc1cccc(-c2cc(C(=O)Nc3ccc(N)cc3)n(-c3ccc(N)cc3)n2)c1C	Active	0.39	0.95	4.6	1.4	Active	Active	Active	< 100 µM	< 50 µM	1.2	0.26	0.07	2.2	0.32	0.5	0.5	0.29	0.18	0.93	Ratio [21]: 0.75; Ratio [22]: 1.5; Ratio [23]: 1.1; Activity (SNU-449 [24]): Active; Ratio [25]: 0.57; Ratio [26]: 1.3; Ratio [27]: 0.4; Activity (SNU-449 [28]): Active
Cc1cccc(NC(=O)c2cc(C(=O)Nc3ccc(N)cc3)n(-c3ccc(N)cc3)n2)c1C	Active	0.67	1.2	4.6	1.3	Active	Active	Active	150 µM	50 µM	1.1	0.58	0.39	1.9	0.53	0.64	0.64	0.49	0.48	0.6	Ratio [21]: 0.46; Ratio [22]: 2; Ratio [23]: 0.91; Activity (SNU-449 [29]): Active; Ratio [25]: 0.41; Ratio [26]: 1.4; Ratio [27]: 0.65; Activity (SNU-449 [28]): Active
